Measured values reported in ChEMBL document CHEMBL3808288, “Identification and in Vivo Evaluation of Liver X Receptor β-Selective Agonists for the Potential Treatment of Alzheimer's Disease” (J Med Chem, 2016).
Values after ≈ are worked out from the molar mass of the structure shown. Active and inactive are the calls of the source. The calls are words filed in the database; no cut-off is given here.

Legend:
[1] = Volume of distribution at steady state in rhesus monkey; type: ADME, organism-based, Macaca mulatta; conditions: in vivo, read-out: Vdss
Mus musculus [2] = experiment: Toxicity in Tg2576 transgenic mouse assessed as change in plasma triglyceride level at 50 mg/kg, sc dosed for 3 weeks; type: organism-based; conditions: in vivo, 504 h
How it was run: (§1)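 12-month-old Tg2576 mice were dosed subcutaneously for three weeks. Brain was assayed for ABCA1 protein, soluble apoE and DEA-soluble Aβ, and plasma and liver were assayed for triglycerides. Groups were compared with vehicle by ANOVA.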

Rhesus monkey [3] = experiment: Increase in amyloid beta40 in CSF of rhesus monkey at 20 mg/kg, po administered for 2 weeks; type: functional, Macaca mulatta
[4] = Cmax in rhesus monkey at 20 mg/kg, po administered for 2 weeks; type: ADME, organism-based, Macaca mulatta; parameters: dose 20 mg/kg, route oral; conditions: in vivo
How it was run: (§2)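 Cmax was estimated across a 2-week once-daily oral dosing study in rhesus monkeys.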

[5] = target: T1, Oxysterols receptor LXR-alpha (Homo sapiens) (UniProt Q13133); experiment: (§3) Partial agonist activity at GST-tagged LXRalpha-LBD (unknown origin) by LanthaScreen TR-FRET liver X receptor coactivator assay
T1 sequence (whole entry): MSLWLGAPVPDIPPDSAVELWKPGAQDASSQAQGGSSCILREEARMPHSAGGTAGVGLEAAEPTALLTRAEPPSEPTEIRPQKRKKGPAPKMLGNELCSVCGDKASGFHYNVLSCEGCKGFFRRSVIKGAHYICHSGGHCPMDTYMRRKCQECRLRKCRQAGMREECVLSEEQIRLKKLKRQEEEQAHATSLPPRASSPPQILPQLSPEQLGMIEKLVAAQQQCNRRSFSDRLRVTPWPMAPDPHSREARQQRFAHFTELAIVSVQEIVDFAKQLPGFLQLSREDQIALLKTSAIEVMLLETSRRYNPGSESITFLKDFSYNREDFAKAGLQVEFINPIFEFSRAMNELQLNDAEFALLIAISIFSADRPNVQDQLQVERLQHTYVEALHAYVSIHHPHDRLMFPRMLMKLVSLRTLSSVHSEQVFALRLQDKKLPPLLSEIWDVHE
How it was run: (§4)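 Cofactor recruitment assay using the ligand binding domains of LXRβ or LXRα. The read-out was EC50 and Emax, with Emax relative to a full agonist control.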

[6] = target: T2, Oxysterols receptor LXR-alpha (Homo sapiens, UniProt Q13133); experiment: as §3; how it was run: as §4
T2 sequence (Q13133 whole entry): T1 sequence (whole entry)

[7] = target: T1, Oxysterols receptor LXR-alpha (Homo sapiens); experiment: (§5) Partial agonist activity at LXRalpha (unknown origin) expressed in human HepG2 cells co-expressing ABCA1 promoter measured after 48 hrs by cell-based transactivation assay
How it was run: (§6)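 Cell-based transactivation assay using endogenous LXRβ or LXRα. The read-out was EC50 and Emax, with Emax expressed relative to a full agonist control set at 100%.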

[8] = target: T2, Oxysterols receptor LXR-alpha; experiment: as §5; how it was run: as §6
Rattus norvegicus [9] = experiment: Increase in apoE level in CSF of Wistar Han rat at 100 mg/kg, sc dosed for 4 days by western blotting method; type: functional, organism-based
How it was run: (§7)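 Rats were dosed subcutaneously for 4 days, and apoE and Aβ were then measured in CSF.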

P-gp [10] = experiment: Efflux ratio in MDCK cells expressing human P-gp assessed as ratio of permeability across basolateral to apical side over apical to basolateral side; type: ADME, cell-based, Canis lupus familiaris; conditions: dog, MDCK-MDR1
Mus musculus [11] = experiment: Activation of LXR in Tg2576 transgenic mouse assessed increase in soluble apoE level in brain at 50 mg/kg, sc dosed for 3 weeks; type: functional, organism-based; how it was run: as §1
Rhesus monkey [12] = experiment: Increase in LDL cholesterol level in rhesus monkey at 10 to 20 mg/kg, po qd for 2 weeks; type: ADME, organism-based, Macaca mulatta; conditions: in vivo, 336 h
How it was run: (§8)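 Rhesus monkeys were dosed orally once daily for 2 weeks. LDL and HDL cholesterol were measured in serum at trough after the last dose and compared with baseline serum samples taken before dosing.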

[13] = target: T3, Oxysterols receptor LXR-beta (Homo sapiens, UniProt P55055); experiment: Agonist activity at GST-tagged LXRbeta-LBD (unknown origin) by LanthaScreen TR-FRET liver X receptor coactivator assay; how it was run: as §4
T3 sequence (P55055 whole entry): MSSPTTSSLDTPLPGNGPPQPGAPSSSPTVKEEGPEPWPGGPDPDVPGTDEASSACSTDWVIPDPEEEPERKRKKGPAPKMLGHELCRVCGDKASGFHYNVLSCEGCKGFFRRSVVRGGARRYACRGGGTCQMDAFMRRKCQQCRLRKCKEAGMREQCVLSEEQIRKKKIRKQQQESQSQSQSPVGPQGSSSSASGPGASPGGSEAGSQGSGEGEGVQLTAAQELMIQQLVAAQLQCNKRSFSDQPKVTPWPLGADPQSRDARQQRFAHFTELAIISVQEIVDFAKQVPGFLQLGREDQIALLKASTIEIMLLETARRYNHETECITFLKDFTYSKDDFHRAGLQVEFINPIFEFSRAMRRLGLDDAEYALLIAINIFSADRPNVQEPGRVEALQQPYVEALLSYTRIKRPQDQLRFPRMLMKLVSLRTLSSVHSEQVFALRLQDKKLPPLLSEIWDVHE

Mus musculus [14] = experiment: Toxicity in Tg2576 transgenic mouse assessed as change in liver triglyceride level at 50 mg/kg, sc dosed for 3 weeks; type: organism-based; conditions: in vivo, 504 h; how it was run: as §1
[15] = Solubility of the compound at pH 2; type: physicochemical; conditions: buffer
[16] = Apparent permeability of compound in MDCK cells; type: ADME, cell-based, Canis lupus familiaris; conditions: dog
Rhesus monkey [17] = experiment: Decrease in ratio of HDL to LDL level in rhesus monkey plasma at 10 to 20 mg/kg, po qd for 2 weeks; type: ADME, organism-based, Macaca mulatta; conditions: in vivo, 336 h; how it was run: as §8
[18] = Protein binding in rat plasma; type: ADME, cell-free; conditions: read-out: PPB (converted)
Rattus norvegicus [19] = experiment: Toxicity in Wistar Han rat assessed as change in plasma triglyceride level at 100 mg/kg, sc dosed for 4 days […]; type: organism-based; conditions: in vivo, 96 h
[20] = target: T4, Oxysterols receptor LXR-beta (Homo sapiens) (UniProt P55055); experiment: Agonist activity at GST-tagged LXRbeta-LBD (unknown origin) by LanthaScreen TR-FRET liver X receptor coactivator assay relative to T1317; how it was run: as §4
T4 sequence (whole entry): T3 sequence (P55055 whole entry)

[21] = Clearance in rat; type: ADME, organism-based; conditions: in vivo
Rhesus monkey [22] = experiment: Upregulation of CETP in rhesus monkey at 20 mg/kg, po qd for 2 weeks relative to control; type: ADME, organism-based; conditions: Macaca mulatta, 336 h, read-out: FC
Mus musculus [23] = experiment: Activation of LXR in Tg2576 transgenic mouse assessed increase in brain ABCA1 level at 50 mg/kg, sc dosed for 3 weeks by western blotting method; type: functional, organism-based; how it was run: as §1
Mus musculus [24] = experiment: Toxicity in wild-type mouse assessed as effect on locomotary behavior at 50 mg/kg, sc dosed for 16 days mins by open field test; type: organism-based; conditions: in vivo, 384 h
How it was run: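 Wild-type mice were part of a three-week subcutaneous dosing study that also included Tg2576 transgenic mice. Locomotor activity was scored in an open-field arena after 16 days of dosing.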

[25] = Protein binding in rhesus monkey plasma; type: ADME, cell-free, Macaca mulatta; conditions: read-out: PPB (converted)
P-gp [26] = experiment: Efflux ratio in MDCK cells expressing rat P-gp assessed as ratio of permeability across basolateral to apical side over apical to basolateral side; type: ADME, cell-based, Canis lupus familiaris; conditions: dog, MDCK-MDR1
Rattus norvegicus [27] = experiment: Toxicity in Wistar Han rat assessed as change in liver triglyceride level at 100 mg/kg, sc dosed for 4 days […]; type: organism-based; conditions: in vivo, 96 h
Rhesus monkey [28] = experiment: Increase in apoE level in CSF of rhesus monkey at 10 and 20 mg/kg, po administered for 2 weeks by apoE ELISA relative to control; type: functional, Macaca mulatta
How it was run: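 Rhesus monkeys were dosed orally once daily for 2 weeks after randomisation on baseline lipids, liver enzymes and liver fat. CSF was taken by lumbar puncture at baseline and at trough after the last dose, and apoE was measured against baseline.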

Rattus norvegicus [29] = experiment: Increase in amyloid beta level in CSF of Wistar Han rat at 100 mg/kg, sc dosed for 4 days by western blotting method; type: functional, organism-based; how it was run: as §7
Rhesus monkey [30] = experiment: Increase in hepatic fat content in rhesus monkey at 10 and 20 mg/kg, po qd for 2 weeks by magnetic resonance spectroscopic imaging method relative to vehicle control; type: ADME, organism-based, Macaca mulatta; conditions: in vivo, 336 h
[31] = target: T1, Oxysterols receptor LXR-alpha (Homo sapiens); experiment: Agonist activity at GST-tagged LXRalpha-LBD (unknown origin) by LanthaScreen TR-FRET liver X receptor coactivator assay T1317; how it was run: as §4
Rhesus monkey [32] = experiment: Increase in lipid level in liver of rhesus monkey at 10 to 20 mg/kg, po qd for 2 weeks; type: ADME, organism-based, Macaca mulatta; conditions: in vivo, 336 h
[33] = Volume of distribution at steady state in rat; type: ADME, organism-based; conditions: in vivo, read-out: Vdss
[34] = Clearance in rhesus monkey; type: ADME, organism-based, Macaca mulatta; conditions: in vivo
Rhesus monkey [35] = experiment: Increase in lipid level in serum of rhesus monkey at 10 to 20 mg/kg, po qd for 2 weeks; type: ADME, organism-based, Macaca mulatta; conditions: in vivo, 336 h
[36] = Half life of compound in rat; type: ADME, organism-based; conditions: in vivo
[37] = Oral bioavailability in rhesus monkey; type: ADME, organism-based, Macaca mulatta; conditions: in vivo
[38] = Cmax in rhesus monkey at 10 mg/kg, po administered for 2 weeks; type: ADME, organism-based, Macaca mulatta; parameters: dose 10 mg/kg, route oral; conditions: in vivo; how it was run: as §2
[39] = Ratio of drug uptake in brain to plasma in rat; type: ADME, cell-free; conditions: brain and plasma, read-out: BPR
[40] = Half life of compound in rhesus monkey; type: ADME, organism-based, Macaca mulatta; conditions: in vivo
Rhesus monkey [41] = experiment: Increase in amyloid beta42 in CSF of rhesus monkey at 20 mg/kg, po administered for 2 weeks; type: functional, Macaca mulatta
Mus musculus [42] = experiment: Reversal of hyperlocomotary behavior in Tg2576 transgenic mouse at 50 mg/kg, sc administered as single dose 4 hrs before test by open field test; type: functional, organism-based
How it was run: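 A single subcutaneous dose was given 4 h before the open-field locomotor test.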

Mus musculus [43] = experiment: Reversal of hyperlocomotary behavior in Tg2576 transgenic mouse at 50 mg/kg, sc dosed for 16 days by open field test; type: functional, organism-based
How it was run: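 Mice from the three-week subcutaneous study were tested in the open field for locomotor activity after 16 days of dosing. Wild-type mice were included for comparison.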

Mus musculus [44] = experiment: Activation of LXR in Tg2576 transgenic mouse assessed decrease in DEA-soluble amyloid-beta level in brain at 50 mg/kg, sc dosed for 3 weeks; type: functional; conditions: 504 h; how it was run: as §1
[45] = Oral bioavailability in rat; type: ADME, organism-based; conditions: in vivo

CC(C)[C@@](O)(C(=O)N1CCC(C2CCN(c3ccc(C(=O)N(C)C)c(Cl)c3)CC2)CC1)C(F)(F)F
Vd [1]: 2.7 L/kg
Activity (Mus musculus [2]): Non-toxic
Activity (Rhesus monkey [3]): 25%
Cmax [4]: 18 µM
Emax [5]: 49%
EC50 [6]: 1900 nM
Emax [7]: 31%
EC50 [8]: 830 nM
Activity (Rattus norvegicus [9]): Active
efflux ratio (P-gp [10]): 0.6
Activity (Mus musculus [11]): Active
Activity (Rhesus monkey [12]): Toxic
EC50 [13]: 30 nM
Activity (Mus musculus [14]): Non-toxic
solubility [15]: 205 µM (≈ 106 µg/mL)
Papp [16]: 24 ×10⁻⁶ cm/s
Activity (Rhesus monkey [17]): Toxic
fraction unbound [18]: 0.018
Activity (Rattus norvegicus [19]): Non-toxic
Emax [20]: 103%
clearance [21]: 87 mL/min/kg
fold induction at 20 mg/kg (Rhesus monkey [22]): 2.8
Activity (Mus musculus [23]): Active
Activity (Mus musculus [24]): Non-toxic
fraction unbound [25]: 0.007
efflux ratio (P-gp [26]): 0.8
Activity (Rattus norvegicus [27]): Non-toxic
fold change (FC) (Rhesus monkey [28]): 3
Activity (Rattus norvegicus [29]): Active
Activity (Rhesus monkey [30]): Non-toxic
Emax [31]: 49%
Activity (Rhesus monkey [32]): Non-toxic
Vd [33]: 8.8 L/kg
clearance [34]: 18 mL/min/kg
Activity (Rhesus monkey [35]): Non-toxic
half-life [36]: 2.9 h
bioavailability [37]: 77%
Cmax [38]: 1 µM
Kp [39]: 0.62
half-life [40]: 2 h
Activity (Rhesus monkey [41]): 25%
Activity (Mus musculus [42]): inactive
Activity (Mus musculus [43]): Active
inhibition in vivo at 50 mg/kg (Mus musculus [44]): 28%
bioavailability [45]: 71%
